Source: article PMC2791411 (Biochemistry, 2009)

Columns and labels:
[1] = biological target: T1, hDAO (human diamine oxidase) (Homo sapiens, UniProt P19801); experiment: Inhibition of hDAO putrescine oxidation; type: biochemical; conditions: for Mode of Inhibition: hDAO, putrescine oxidation, global nonlinear regression
T1 sequence (P19801 20-751): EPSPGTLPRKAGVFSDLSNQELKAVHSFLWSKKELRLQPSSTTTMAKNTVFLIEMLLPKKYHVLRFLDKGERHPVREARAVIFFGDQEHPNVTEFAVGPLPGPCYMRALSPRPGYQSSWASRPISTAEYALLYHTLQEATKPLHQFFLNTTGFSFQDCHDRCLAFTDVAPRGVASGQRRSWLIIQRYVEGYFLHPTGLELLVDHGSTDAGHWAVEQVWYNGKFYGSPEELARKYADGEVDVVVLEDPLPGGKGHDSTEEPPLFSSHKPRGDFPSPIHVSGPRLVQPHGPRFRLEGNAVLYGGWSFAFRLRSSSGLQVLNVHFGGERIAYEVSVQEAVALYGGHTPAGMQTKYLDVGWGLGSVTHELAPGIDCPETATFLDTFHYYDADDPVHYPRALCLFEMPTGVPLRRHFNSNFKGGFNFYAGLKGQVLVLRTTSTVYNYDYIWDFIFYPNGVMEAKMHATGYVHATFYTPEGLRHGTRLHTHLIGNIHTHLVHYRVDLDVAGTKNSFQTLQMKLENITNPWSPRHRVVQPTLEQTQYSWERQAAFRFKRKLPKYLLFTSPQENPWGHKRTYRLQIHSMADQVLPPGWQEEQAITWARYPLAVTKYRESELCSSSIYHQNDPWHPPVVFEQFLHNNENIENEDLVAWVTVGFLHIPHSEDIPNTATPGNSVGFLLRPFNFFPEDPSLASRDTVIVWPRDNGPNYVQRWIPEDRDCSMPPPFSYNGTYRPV

[2] = patients, intravenous treatment; ref [59], [73], [79]–[81]; cited from earlier work
[3] = AIDS patients under pentamidine treatment; ref [72]–[78]; cited from earlier work
hVAP-1 = biological target: T2, hVAP-1 (Homo sapiens, UniProt Q16853); experiment: Inhibition of hVAP-1 amine oxidase activity; type: biochemical; conditions: for Mode of Inhibition: hVAP-1
T2 sequence (Q16853 1-763): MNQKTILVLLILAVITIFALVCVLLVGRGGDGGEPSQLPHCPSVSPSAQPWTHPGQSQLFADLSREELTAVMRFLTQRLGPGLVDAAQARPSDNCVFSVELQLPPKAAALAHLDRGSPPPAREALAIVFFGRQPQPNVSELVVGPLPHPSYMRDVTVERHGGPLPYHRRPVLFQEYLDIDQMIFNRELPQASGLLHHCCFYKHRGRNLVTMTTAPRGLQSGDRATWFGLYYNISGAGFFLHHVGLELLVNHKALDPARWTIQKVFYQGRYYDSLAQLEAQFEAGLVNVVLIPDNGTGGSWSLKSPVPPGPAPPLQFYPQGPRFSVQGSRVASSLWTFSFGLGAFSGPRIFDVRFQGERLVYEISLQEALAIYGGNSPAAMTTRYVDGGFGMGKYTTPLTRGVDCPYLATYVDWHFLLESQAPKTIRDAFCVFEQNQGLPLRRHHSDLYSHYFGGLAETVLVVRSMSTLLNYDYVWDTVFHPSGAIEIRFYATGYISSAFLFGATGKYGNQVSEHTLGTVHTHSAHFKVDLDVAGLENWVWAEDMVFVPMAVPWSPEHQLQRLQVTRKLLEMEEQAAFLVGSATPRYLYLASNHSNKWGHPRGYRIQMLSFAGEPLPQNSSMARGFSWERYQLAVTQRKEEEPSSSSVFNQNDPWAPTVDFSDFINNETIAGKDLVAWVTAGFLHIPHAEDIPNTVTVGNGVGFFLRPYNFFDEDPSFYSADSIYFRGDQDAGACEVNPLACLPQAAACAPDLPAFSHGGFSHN
Procedure, shortened: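 Purified human VAP-1 was supplied as a gift. Activity was followed as benzaldehyde production at 250 nm over 5 min (ε 12,800 M⁻¹cm⁻¹) in 100 mM potassium phosphate, pH 7.2, at 37 °C, with and without test compound. Ki and mode came from global nonlinear regression, choosing the best-fitting competitive, uncompetitive, noncompetitive or mixed model.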

SMILES | inhibition of hDAO, in words [1] | Mode of Inhibition [1] | Ki [1] [µM] | also measured
N=C(N)c1ccc(N=NNc2ccc(C(=N)N)cc2)cc1 [Berenil, 1,3-bis(4’-amidinophenyl)triazene] | very potent inhibitors | Mixed | – | Mode of Inhibition ([1]; listed as berenil): mixed type/partial competitive inhibition
CN/C(=N/CCSCc1nc[nH]c1C)NC#N [Cimetidine] | – | Mixed | 90 ± 14 | –
Clc1cccc(Cl)c1N=C1NCCN1 [Clonidine] | weak inhibitor | Mixed | 100 ± 8 | –
NNC(=O)c1ccncc1 [Isoniazid] | – | purely noncompetitive | 970 ± 50 | –
N=C(N)c1ccc(OCCCCCOc2ccc(C(=N)N)cc2)cc1 [Pentamidine, 1,5-bis(4-amidinophenoxy)pentane] | very potent inhibitors | mixed type/partial competitive inhibition | – | Plasma concentration, lower end of range [2]: 25 ng/mL; Plasma concentration, lower end of range (molar) [2]: 43 nM; Plasma concentration, upper end of range [2]: 1.4 g/mL; Plasma concentration, upper end of range (molar) [2]: 2.3 µM; AIDS patients with adverse side effects [3]: at least 70%; Ki (hVAP-1): 1100 ± 40 nM; Mode of Inhibition (hVAP-1): Noncompetitive; Mode of Inhibition (hVAP-1; listed as pentamidine): purely noncompetitive
NCCCCN [putrescine, 1,4-diaminobutane] | – | – | 2270 ± 140 | –
